Laboratory results: ChEMBL document CHEMBL3112499, “Identification of potent CNS-penetrant thiazolidinones as novel CGRP receptor antagonists” (Bioorg Med Chem Lett, 2014)
pIC50, pKi: −log10 of the molar value.

What was measured:
[1] = target: T1, Calcitonin gene-related peptide type 1 receptor (Homo sapiens, UniProt O60894+Q16602); experiment: Displacement of [125I]CGRP from CGRP receptor in human SK-N-MC cell membranes preincubated for 30 mins followed by radioligand addition measured after 2 hrs by liquid scintillation counting
T1 sequence (Q16602 whole entry, one chain of several): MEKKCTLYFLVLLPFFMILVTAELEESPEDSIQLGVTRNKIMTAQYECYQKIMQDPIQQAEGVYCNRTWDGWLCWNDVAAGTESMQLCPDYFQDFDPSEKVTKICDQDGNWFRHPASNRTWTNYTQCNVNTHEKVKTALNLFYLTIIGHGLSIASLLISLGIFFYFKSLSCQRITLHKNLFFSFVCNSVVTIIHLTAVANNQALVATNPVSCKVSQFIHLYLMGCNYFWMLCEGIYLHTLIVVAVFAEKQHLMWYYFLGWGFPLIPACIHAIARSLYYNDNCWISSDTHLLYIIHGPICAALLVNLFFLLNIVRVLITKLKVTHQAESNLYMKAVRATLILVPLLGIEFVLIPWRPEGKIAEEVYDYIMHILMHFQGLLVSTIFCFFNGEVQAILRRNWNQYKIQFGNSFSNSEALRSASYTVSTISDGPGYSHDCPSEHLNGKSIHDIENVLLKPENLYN

[2] = target: T1, Calcitonin gene-related peptide type 1 receptor; experiment: Antagonist activity at CGRP receptor in human SK-N-MC cells assessed as inhibition of CGRP-stimulated cAMP production preincubated for 30 mins followed by CGRP addition measured after 3 hrs by beta-lactamase reporter gene-based FRET assay; type: functional, cell-based
How it was run: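 SK-N-MC cells (endogenous CGRP receptor) transduced with retroviral cAMP-responsive-promoter β-lactamase reporter; 30,000 cells/well grown overnight in MEM+10% FBS, 37 °C, 5% CO2. Medium swapped to MEM+1% FBS with compound, 30 min pre-incubation; CGRP added (final 200 pM), 3 h at 37 °C. CCF4/AM FRET substrate added, 2 h at room temperature, fluorescence read; n ≥ 3.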

Rattus norvegicus [3] = experiment: Cmax in rat at 10 mg/kg, po; type: ADME, organism-based; design: dose 10 mg/kg, route oral; settings: in vivo
How it was run: (§1)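 Rats dosed orally at 10 mg/kg, in suspension vehicle or in 40% PEG400/10% TPGS/water depending on compound; mean of n = 3.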

Rattus norvegicus [4] = experiment: Oral bioavailability in rat at 10 mg/kg; type: ADME, organism-based; settings: in vivo; how it was run: as §1
Rattus norvegicus [5] = experiment: AUC in rat at 10 mg/kg, po; type: ADME, organism-based, Plasma; design: dose 10 mg/kg, route oral; settings: in vivo; how it was run: as §1
[6] = Ratio of drug level in brain to plasma in rat administered as iv bolus measured after 0.25 to 1 hr post dosing; type: ADME, organism-based; settings: brain and plasma, read-out: BPR
How it was run: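 Rats given an iv bolus; brain and plasma levels taken at 0.25 or 1 h post-dose to give the brain/plasma ratio; mean of n = 3.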

Rattus norvegicus [7] = experiment: Cmax in rat at 30 mg/kg, po; type: ADME, organism-based; design: dose 30 mg/kg, route oral; settings: in vivo
How it was run: (§2)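 Rats dosed at 30 mg/kg in 10% TPGS suspension; mean of n = 3.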

Rattus norvegicus [8] = experiment: Oral bioavailability in rat at 30 mg/kg; type: ADME, organism-based; settings: in vivo; how it was run: as §2
Rattus norvegicus [9] = experiment: AUC in rat at 30 mg/kg, po; type: ADME, organism-based, Plasma; design: dose 30 mg/kg, route oral; settings: in vivo; how it was run: as §2
Rattus norvegicus [10] = experiment: Cmax in po dosed rat; type: ADME, organism-based; design: route oral; settings: in vivo
[11] = Oral bioavailability in rat; type: ADME, organism-based; settings: in vivo
[12] = Clearance in iv dosed rat; type: ADME, organism-based; settings: in vivo
Rattus norvegicus [13] = experiment: AUC in po dosed rat; type: ADME, organism-based, Plasma; settings: in vivo

Compound	pKi [1]	pIC50 [2]	also measured
CC(C)(C)CCN1C(=O)C(CC(=O)N2CCC(N3Cc4ccccc4NC3=O)CC2)SC1c1c(F)cccc1F (configuration not stated)	7.23	6.77	–
O=C(N[C@@H]1CC[C@@H](c2cccc(F)c2F)CN(CC(F)(F)F)C1=O)N1CCC(n2c(=O)[nH]c3ncccc32)CC1 [TELCAGEPANT]	–	–	Cmax (Rattus norvegicus [3]): 550 ng/mL; F (Rattus norvegicus [4]): 45%; AUC (Rattus norvegicus [5]): 3320 ng·h/mL; Kp [6]: 0.03
CC(C)CCN(Cc1cc(Br)c(O)c(Br)c1)C(=O)CCC(=O)N1CCC(N2Cc3ccccc3NC2=O)CC1	6.55	6.13	–
O=C(CC1SC(c2ccccc2)N(Cc2cccnc2)C1=O)N1CCC(N2Cc3ccccc3NC2=O)CC1 (configuration not stated)	6.59	6.10	–
O=C(CC1SC(c2ccccc2)N(C2CC2)C1=O)N1CCC(N2Cc3ccccc3NC2=O)CC1 (configuration not stated)	6.06	5.29	–
O=C(CC1SC(c2ccccc2)N(c2ccccc2)C1=O)N1CCC(N2Cc3ccccc3NC2=O)CC1 (configuration not stated)	6.09	5.53	–
CN1CCN(c2ccccc2C2SC(CC(=O)N3CCC(N4Cc5ccccc5NC4=O)CC3)C(=O)N2CCC(C)(C)C)CC1 (configuration not stated)	–	–	Cmax (Rattus norvegicus [7]): 260 ng/mL; F (Rattus norvegicus [8]): 53%; AUC (Rattus norvegicus [9]): 1600 ng·h/mL
CC(c1ccccc1)N1C(=O)C(CC(=O)N2CCC(N3Cc4ccccc4NC3=O)CC2)SC1c1ccccc1 (configuration not stated)	6.53	6.03	–
O=C(CC1SC(c2ccccc2)N(C2CCCCC2)C1=O)N1CCC(N2Cc3ccccc3NC2=O)CC1 (configuration not stated)	7.06	6.15	–
O=C(CC1SC(c2ccccc2)N(CCc2ccccn2)C1=O)N1CCC(N2Cc3ccccc3NC2=O)CC1 (configuration not stated)	6.69	5.86	–
CC(C)(C)N1C(=O)C(CC(=O)N2CCC(N3Cc4ccccc4NC3=O)CC2)SC1c1ccccc1 (configuration not stated)	5.73	5.12	–
CC(C)(C)CCN1C(=O)C(CC(=O)N2CCC(N3Cc4ccccc4NC3=O)CC2)SC1c1cccc(F)c1F (configuration not stated)	6.93	6.68	–
O=C(CC1SC(c2ccccc2)N(CC2CCCO2)C1=O)N1CCC(N2Cc3ccccc3NC2=O)CC1 (configuration not stated)	7.17	6.28	–
O=C(CC1SC(c2ccccc2)N(CC(F)(F)F)C1=O)N1CCC(N2Cc3ccccc3NC2=O)CC1 (configuration not stated)	6.12	5.34	–
CN1C(=O)C(CC(=O)N2CCC(N3Cc4ccccc4NC3=O)CC2)SC1c1ccccc1 (configuration not stated)	6.69	5.35	–
CCN(CC)CCN1C(=O)C(CC(=O)N2CCC(N3Cc4ccccc4NC3=O)CC2)SC1c1ccccc1 (configuration not stated)	6.52	5.31	–
NCCCC[C@H](NC(=O)[C@@H](Cc1cc(Br)c(O)c(Br)c1)NC(=O)N1CCC(N2Cc3ccccc3NC2=O)CC1)C(=O)N1CCN(c2ccncc2)CC1 [OLCEGEPANT]	–	–	Cmax (Rattus norvegicus [10]): 870 ng/mL; bioavailability [11]: < 1%; clearance [12]: 65 mL/min/kg; AUC (Rattus norvegicus [13]): 260 ng·h/mL; Kp [6]: < 0.03
CC(C)(C)CCN1C(=O)[C@H](CC(=O)N2CCC(N3CCc4ccccc4NC3=O)CC2)S[C@@H]1c1cccc(F)c1N1CCN(C(C)(C)C)CC1	–	–	Cmax (Rattus norvegicus [3]): 410 ng/mL; F (Rattus norvegicus [4]): 13%; AUC (Rattus norvegicus [5]): 530 ng·h/mL; Kp [6]: 0.53
CC(C)N1C(=O)C(CC(=O)N2CCC(N3Cc4ccccc4NC3=O)CC2)SC1c1ccccc1 (configuration not stated)	6.94	5.82	–
CCCCN1C(=O)C(CC(=O)N2CCC(N3Cc4ccccc4NC3=O)CC2)SC1c1ccccc1 (configuration not stated)	7.19	6.49	–
COCCN1C(=O)C(CC(=O)N2CCC(N3Cc4ccccc4NC3=O)CC2)SC1c1ccccc1 (configuration not stated)	6.91	5.91	–

The remaining compounds from weak to strong by pKi [1], led by results:

pKi [1]	pIC50 [2]	Compound	also measured
7.25	6.12	O=C(CC1SC(c2ccccc2)N(Cc2ccc(F)cc2)C1=O)N1CCC(N2Cc3ccccc3NC2=O)CC1 (configuration not stated)	–
7.27	6.74	CC(C)(C)CCN1C(=O)C(CC(=O)N2CCC(N3Cc4ccccc4NC3=O)CC2)SC1c1ccccc1F (configuration not stated)	–
7.28	6.80	CC(C)(C)CCN1C(=O)C(CC(=O)N2CCC(N3Cc4ccccc4NC3=O)CC2)SC1c1ccccc1N1CCOCC1 (configuration not stated)	–
7.35	6.08	O=C(CC1SC(c2ccccc2)N(CC2CC2)C1=O)N1CCC(N2Cc3ccccc3NC2=O)CC1 (configuration not stated)	–
7.40	7.21	CC(C)(C)CCN1C(=O)C(CC(=O)N2CCC(N3Cc4ccccc4NC3=O)CC2)SC1c1ccccc1-n1cccn1 (configuration not stated)	–
7.49	6.43	CC(C)CCN1C(=O)C(CC(=O)N2CCC(N3Cc4ccccc4NC3=O)CC2)SC1c1ccccc1 (racemic)	–
7.49	6.43	CC(C)CN1C(=O)C(CC(=O)N2CCC(N3Cc4ccccc4NC3=O)CC2)SC1c1ccccc1 (configuration not stated)	–
7.52	6.72	CC(C)(C)CCN1C(=O)C(CC(=O)N2CCC(N3Cc4ccccc4NC3=O)CC2)SC1c1ccc(F)cc1F (configuration not stated)	–
7.66	7.06	CC(C)(C)CCN1C(=O)C(CC(=O)N2CCC(N3Cc4ccccc4NC3=O)CC2)SC1c1ccccc1-c1cccnc1 (configuration not stated)	–
7.70	7.00	CC(C)(C)CCN1C(=O)C(CC(=O)N2CCC(N3Cc4ccccc4NC3=O)CC2)SC1c1ccccc1-c1ccncc1 (configuration not stated)	–
7.74	7.36	CC(C)(C)CCN1C(=O)C(CC(=O)N2CCC(N3Cc4ccccc4NC3=O)CC2)SC1c1ccccc1N1CCC(O)CC1 (configuration not stated)	–
7.85	7.08	CN1CCN(c2cc(F)ccc2C2SC(CC(=O)N3CCC(N4CCc5ccccc5NC4=O)CC3)C(=O)N2CCC(C)(C)C)CC1 (configuration not stated)	–
7.85	7.14	CN1CCN(c2ccc(F)cc2C2SC(CC(=O)N3CCC(N4CCc5ccccc5NC4=O)CC3)C(=O)N2CCC(C)(C)C)CC1 (configuration not stated)	–
8.05	6.60	CC(C)(C)CN1C(=O)C(CC(=O)N2CCC(N3Cc4ccccc4NC3=O)CC2)SC1c1ccccc1 (configuration not stated)	–
8.10	7.44	CC(C)(C)CCN1C(=O)C(CC(=O)N2CCC(N3Cc4ccccc4NC3=O)CC2)SC1c1ccccc1N1CCN(CCO)CC1 (configuration not stated)	–
8.15	7.07	CC(C)(C)CCN1C(=O)C(CC(=O)N2CCC(N3Cc4ccccc4NC3=O)CC2)SC1c1ccccc1-n1ccnc1 (configuration not stated)	–
8.52	7.36	CCCCN1CCN(c2ccccc2C2SC(CC(=O)N3CCC(N4Cc5ccccc5NC4=O)CC3)C(=O)N2CCC(C)(C)C)CC1 (configuration not stated)	–
8.70	7.22	CC(C)(C)CCN1C(=O)C(CC(=O)N2CCC(N3Cc4ccccc4NC3=O)CC2)SC1c1ccccc1N1CCNCC1 (configuration not stated)	–
8.70	7.72	CN1CCN(c2ccccc2C2SC(CC(=O)N3CCC(N4CCc5ccccc5NC4=O)CC3)C(=O)N2CCC(C)(C)C)CC1 (configuration not stated)	–
9.00	7.19	CN1CCN(c2cccc(F)c2C2SC(CC(=O)N3CCC(N4CCc5ccccc5NC4=O)CC3)C(=O)N2CCC(C)(C)C)CC1 (configuration not stated)	–
9.00	7.48	CC(C)(C)CCN1C(=O)C(CC(=O)N2CCC(N3CCc4ccccc4NC3=O)CC2)SC1c1ccccc1N1CCNCC1 (configuration not stated)	–
9.30	8.52	CN1CCN(c2c(F)cccc2C2SC(CC(=O)N3CCC(N4CCc5ccccc5NC4=O)CC3)C(=O)N2CCC(C)(C)C)CC1 (configuration not stated)	–
10.15	8.70	CCN1CCN(c2c(F)cccc2C2SC(CC(=O)N3CCC(N4CCc5ccccc5NC4=O)CC3)C(=O)N2CCC(C)(C)C)CC1 (configuration not stated)	–
10.70	9.00	CC(C)N1CCN(c2c(F)cccc2C2SC(CC(=O)N3CCC(N4CCc5ccccc5NC4=O)CC3)C(=O)N2CCC(C)(C)C)CC1 (configuration not stated)	Cmax (Rattus norvegicus [3]): 120 ng/mL; F (Rattus norvegicus [4]): 32%; AUC (Rattus norvegicus [5]): 650 ng·h/mL; Kp [6]: 1.51
